Assay results published in ChEMBL document CHEMBL4392849, “Design, synthesis, evaluation and molecular modeling study of 4-N-phenylaminoquinolines for Alzheimer disease treatment” (Bioorg Med Chem Lett, 2019).

Assays:
Acetylcholinesterase = Acetylcholinesterase (Electrophorus electricus, UniProt O42275); assay: Inhibition of electric eel AChE using acetylthiocholine iodide as substrate preincubated for 15 mins followed by substrate addition by Ellman's method
Cholinesterase = Cholinesterase (Equus caballus, UniProt P81908); assay: Inhibition of equine serum BChE using butyrylthiocholine iodide as substrate preincubated for 15 mins followed by substrate addition by Ellman's method; assay type: single protein
Outline: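 Ellman method run at pH 8.0 in 0.1 M sodium phosphate buffer. Compounds come from 10 mM DMSO stocks diluted in buffer. Enzyme solution is 0.05 U/ml and DTNB stock is 10 mM. These are held 15 min at 25°C, then 7.5 mM butyrylthiocholine iodide stock is added. Percent inhibition comes from hydrolysis rate with versus without inhibitor.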

Sequence of Cholinesterase (P81908 whole entry): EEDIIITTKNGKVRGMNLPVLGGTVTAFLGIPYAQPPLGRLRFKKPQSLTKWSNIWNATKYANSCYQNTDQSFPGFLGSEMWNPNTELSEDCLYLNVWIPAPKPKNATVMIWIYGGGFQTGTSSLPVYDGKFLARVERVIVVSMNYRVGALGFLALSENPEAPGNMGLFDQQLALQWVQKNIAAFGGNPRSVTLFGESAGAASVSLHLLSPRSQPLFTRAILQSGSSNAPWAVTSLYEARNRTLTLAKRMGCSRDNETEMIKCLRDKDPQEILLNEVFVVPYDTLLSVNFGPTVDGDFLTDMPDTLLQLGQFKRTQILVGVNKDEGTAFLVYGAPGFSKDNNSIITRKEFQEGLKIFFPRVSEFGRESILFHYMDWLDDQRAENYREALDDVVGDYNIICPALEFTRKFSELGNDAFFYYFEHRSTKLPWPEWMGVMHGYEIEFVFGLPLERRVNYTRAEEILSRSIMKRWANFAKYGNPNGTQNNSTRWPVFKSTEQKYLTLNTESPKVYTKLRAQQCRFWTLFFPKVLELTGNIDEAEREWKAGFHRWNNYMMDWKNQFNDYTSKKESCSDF
Sequence of Acetylcholinesterase (O42275 whole entry): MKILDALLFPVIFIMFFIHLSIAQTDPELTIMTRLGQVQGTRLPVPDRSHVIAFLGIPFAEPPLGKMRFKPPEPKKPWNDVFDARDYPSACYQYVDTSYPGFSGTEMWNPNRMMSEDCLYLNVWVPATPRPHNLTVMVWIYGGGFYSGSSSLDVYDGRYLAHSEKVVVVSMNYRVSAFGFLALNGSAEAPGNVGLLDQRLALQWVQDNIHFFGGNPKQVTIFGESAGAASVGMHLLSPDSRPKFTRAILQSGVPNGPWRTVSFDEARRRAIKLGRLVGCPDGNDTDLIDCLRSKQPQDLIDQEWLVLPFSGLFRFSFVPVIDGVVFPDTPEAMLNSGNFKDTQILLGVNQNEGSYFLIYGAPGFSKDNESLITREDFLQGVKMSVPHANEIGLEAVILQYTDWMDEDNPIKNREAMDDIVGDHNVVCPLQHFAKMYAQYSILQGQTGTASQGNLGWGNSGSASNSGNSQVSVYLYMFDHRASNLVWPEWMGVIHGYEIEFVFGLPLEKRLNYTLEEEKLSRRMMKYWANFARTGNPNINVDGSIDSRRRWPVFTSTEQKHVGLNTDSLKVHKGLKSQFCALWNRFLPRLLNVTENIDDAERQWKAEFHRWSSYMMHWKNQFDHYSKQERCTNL

Compound	IC50 (Acetylcholinesterase) [µM]	IC50 (Cholinesterase) [µM]
COc1cc2c(Nc3ccc(O)cc3)c([N+](=O)[O-])cnc2cc1OCCCN(C)Cc1ccccc1	0.74	17.4
COc1cc2c(Nc3ccccc3)c([N+](=O)[O-])cnc2cc1OCCCN(C)Cc1ccccc1	0.65	10.1
COc1cc2c(Nc3cccc(C)c3)c([N+](=O)[O-])cnc2cc1OCCCN(C)Cc1ccccc1	1.86	2.78
COc1ccc(Nc2c([N+](=O)[O-])cnc3cc(OCCCN(C)Cc4ccccc4)c(OC)cc23)cc1	10.9	50.4
COc1ccccc1Nc1c([N+](=O)[O-])cnc2cc(OCCCN(C)Cc3ccccc3)c(OC)cc12	7.9	8.67
COc1cc2c(Nc3ccc(Cl)cc3)c([N+](=O)[O-])cnc2cc1OCCC[n+]1ccccc1	0.92	14.2
COc1cc2c(Nc3ccccc3C)c([N+](=O)[O-])cnc2cc1OCCCN(C)Cc1ccccc1	10.1	29.7
COc1cc2c(Nc3cccc(O)c3)c([N+](=O)[O-])cnc2cc1OCCCN(C)Cc1ccccc1	0.71	10.8
COc1cc2c(Nc3ccc(C)cc3)c([N+](=O)[O-])cnc2cc1OCCCN(C)Cc1ccccc1	11.8	73.6
COc1cc2c(Nc3ccc(Cl)cc3)c([N+](=O)[O-])cnc2cc1OCCCN(C)Cc1ccccc1	1.88	17.4
COc1cc2c(Nc3cccc(C(F)(F)F)c3)c([N+](=O)[O-])cnc2cc1OCCCN(C)Cc1ccccc1	7.78	55.4
COc1cc2c(Nc3cccc(Cl)c3)c([N+](=O)[O-])cnc2cc1OCCCN(C)Cc1ccccc1	0.83	15.2
COc1cccc(Nc2c([N+](=O)[O-])cnc3cc(OCCCN(C)Cc4ccccc4)c(OC)cc23)c1	1.72	9.19
COc1cc2c(Nc3ccccc3Cl)c([N+](=O)[O-])cnc2cc1OCCCN(C)Cc1ccccc1	0.86	2.65
COc1cc2c(Nc3ccc(Cl)cc3Cl)c([N+](=O)[O-])cnc2cc1OCCCN(C)Cc1ccccc1	1.85	58.7
